This note sets out measurements from ChEMBL document CHEMBL4028865, “Targeted Polypharmacology: Discovery of a Highly Potent Non-Hydroxamate Dual Matrix Metalloproteinase (MMP)-10/-13 Inhibitor” (J Med Chem, 2017).

For assay [1], the target named is Neutrophil collagenase (Homo sapiens) (UniProt P22894). As to the kind of experiment: Inhibition of MMP8 (unknown origin) assessed as residual activity at 10 uM using (5-FAM/QX) FRET peptide as substrate by fluorescence assay relative to control. The gist of the method: (§1)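 Residual enzyme activity read at a single 10 μM inhibitor concentration, in duplicate. Fluorescence assay on cleavage of the QXL520/5-FAM FRET peptide. Buffer was 50 mM HEPES pH 7.5 with 10 mM CaCl₂, 0.01% Brij-35 and 0.1 mg/ml BSA. GM6001 served as control inhibitor. Same assay system as the IC50 determinations.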

In assay [2] the target is T1, Stromelysin-2 (Homo sapiens, UniProt P09238). Nature of the assay: Inhibition of MMP10 (unknown origin) assessed using (5-FAM/QX) FRET peptide as substrate by fluorescence assay. An outline of the steps:
(§2)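 IC50 from 10 concentrations in 3-fold dilution, starting at 10 μM or 100 μM, with two to six replicates. Run only for compounds leaving under 20% residual activity at 10 μM. Fluorescence read-out of QXL520/5-FAM FRET peptide cleavage in 50 mM HEPES pH 7.5, 10 mM CaCl₂, 0.01% Brij-35 and 0.1 mg/ml BSA. Four-parameter least-squares fit; GM6001 as control.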
Target sequence in this assay (P09238 whole entry): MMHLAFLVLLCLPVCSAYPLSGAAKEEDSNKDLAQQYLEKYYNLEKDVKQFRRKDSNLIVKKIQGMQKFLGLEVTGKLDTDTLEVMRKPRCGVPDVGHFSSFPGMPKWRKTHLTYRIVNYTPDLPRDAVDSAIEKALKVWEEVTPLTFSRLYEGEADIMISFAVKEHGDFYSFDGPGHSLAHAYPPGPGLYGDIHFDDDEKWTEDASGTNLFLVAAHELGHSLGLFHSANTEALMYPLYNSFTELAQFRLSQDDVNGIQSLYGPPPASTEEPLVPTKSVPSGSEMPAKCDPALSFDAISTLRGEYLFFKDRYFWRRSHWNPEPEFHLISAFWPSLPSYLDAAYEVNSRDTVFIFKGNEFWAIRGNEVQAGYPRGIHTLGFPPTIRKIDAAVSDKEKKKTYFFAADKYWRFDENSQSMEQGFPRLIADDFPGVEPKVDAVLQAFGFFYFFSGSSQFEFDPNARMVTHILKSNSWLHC

The target in assay [3] is Matrix metalloproteinase-9 (Homo sapiens) (UniProt P14780). Nature of the assay: Inhibition of MMP9 (unknown origin) assessed as residual activity at 10 uM using (5-FAM/QX) FRET peptide as substrate by fluorescence assay relative to control. An outline of the steps:
as §1

The target in assay [4] is 72 kDa type IV collagenase (Homo sapiens) (UniProt P08253). As to the kind of experiment: Inhibition of C-terminal tagged human recombinant MMP2 catalytic domain expressed in Escherichia coli assessed as residual activity at 10 uM using (5-FAM/QX) FRET peptide as substrate by fluorescence assay relative to control. The gist of the method: as §1
The target in assay [5] is Matrix metalloproteinase-14 (Homo sapiens) (UniProt P50281). Nature of the assay: Inhibition of C-terminal tagged human recombinant MMP14 catalytic domain expressed in Escherichia coli assessed as residual activity at 10 uM using (5-FAM/QX) FRET peptide as substrate by fluorescence assay relative to control. The gist of the method:
as §1

In assay [6] the target is Stromelysin-1 (Homo sapiens) (UniProt P08254). Nature of the assay: Inhibition of C-terminal tagged human recombinant MMP3 catalytic domain expressed in Escherichia coli assessed as residual activity at 10 uM using (5-FAM/QX) FRET peptide as substrate by fluorescence assay relative to control. An outline of the steps:
as §1

Assay [7] addresses T2, Matrilysin (Homo sapiens) (UniProt P09237).
T2 sequence (whole entry): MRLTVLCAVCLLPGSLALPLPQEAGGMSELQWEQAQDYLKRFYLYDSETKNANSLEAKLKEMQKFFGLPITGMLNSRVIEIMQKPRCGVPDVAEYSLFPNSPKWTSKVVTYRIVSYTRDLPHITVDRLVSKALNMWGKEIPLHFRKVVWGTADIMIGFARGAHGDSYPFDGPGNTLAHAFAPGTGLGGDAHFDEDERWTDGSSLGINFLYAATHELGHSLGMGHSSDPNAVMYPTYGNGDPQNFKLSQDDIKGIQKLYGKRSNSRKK
As to the kind of experiment: Inhibition of C-terminal tagged human recombinant MMP7 catalytic domain expressed in Escherichia coli assessed as residual activity at 10 uM using (5-FAM/QX) FRET peptide as substrate by fluorescence assay relative to control. The gist of the method: as §1

The target in assay [8] is T3, Interstitial collagenase (Homo sapiens) (UniProt P03956).
T3 sequence (whole entry): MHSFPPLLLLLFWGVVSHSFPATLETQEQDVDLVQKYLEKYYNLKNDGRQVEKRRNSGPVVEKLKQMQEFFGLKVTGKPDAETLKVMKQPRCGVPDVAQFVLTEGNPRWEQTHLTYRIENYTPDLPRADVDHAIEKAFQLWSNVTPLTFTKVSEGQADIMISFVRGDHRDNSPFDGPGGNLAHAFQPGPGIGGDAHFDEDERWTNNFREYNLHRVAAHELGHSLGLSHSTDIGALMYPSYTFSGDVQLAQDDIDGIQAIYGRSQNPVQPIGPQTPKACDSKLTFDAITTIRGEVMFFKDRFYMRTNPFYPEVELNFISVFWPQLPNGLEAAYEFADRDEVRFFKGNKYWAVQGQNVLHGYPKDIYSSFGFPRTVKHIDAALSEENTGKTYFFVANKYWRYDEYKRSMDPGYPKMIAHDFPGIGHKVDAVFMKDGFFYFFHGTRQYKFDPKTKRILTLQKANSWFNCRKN
Nature of the assay: Inhibition of MMP1 (unknown origin) assessed as residual activity at 10 uM using (5-FAM/QX) FRET peptide as substrate by fluorescence assay relative to control. An outline of the steps: as §1

Assay [9] concerns the target Macrophage metalloelastase (Homo sapiens) (UniProt P39900). Nature of the assay: Inhibition of C-terminal tagged human recombinant MMP12 catalytic domain expressed in Escherichia coli assessed as residual activity at 10 uM using (5-FAM/QX) FRET peptide as substrate by fluorescence assay relative to control. The gist of the method:
as §1

The target in assay [10] is T4, Collagenase 3 (Homo sapiens, UniProt P45452). Nature of the assay: Inhibition of C-terminal tagged human recombinant MMP13 catalytic domain expressed in Escherichia coli using (5-FAM/QX) FRET peptide as substrate by fluorescence assay. An outline of the steps: as §2
Assay [11] concerns the target T1, Stromelysin-2. Nature of the assay: Inhibition of MMP10 (unknown origin) assessed as residual activity at 10 uM using (5-FAM/QX) FRET peptide as substrate by fluorescence assay relative to control. An outline of the steps:
as §1
Target sequence in this assay (P09238 99-476 limits assumed): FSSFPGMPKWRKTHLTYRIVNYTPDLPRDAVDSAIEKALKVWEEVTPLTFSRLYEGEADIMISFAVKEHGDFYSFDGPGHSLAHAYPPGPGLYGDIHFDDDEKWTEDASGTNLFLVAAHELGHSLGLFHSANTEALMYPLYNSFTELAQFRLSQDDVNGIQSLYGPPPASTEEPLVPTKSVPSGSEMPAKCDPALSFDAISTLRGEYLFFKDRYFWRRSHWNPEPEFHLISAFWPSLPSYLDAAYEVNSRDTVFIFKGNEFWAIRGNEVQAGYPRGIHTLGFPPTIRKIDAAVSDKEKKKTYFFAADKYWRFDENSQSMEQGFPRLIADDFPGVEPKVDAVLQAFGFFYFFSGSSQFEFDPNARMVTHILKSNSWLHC

In assay [12] the target is T4, Collagenase 3. As to the kind of experiment: Inhibition of C-terminal tagged human recombinant MMP13 catalytic domain expressed in Escherichia coli assessed as residual activity at 10 uM using (5-FAM/QX) FRET peptide as substrate by fluorescence assay relative to control. An outline of the steps:
as §1

The pIC50 is −log10 of the IC50, conventionally taken in molar units.

The structures appear in SMILES notation. pIC50: −log10 of the molar value.

Stromelysin-1 (Homo sapiens), sequence (P08254 100-477 limits assumed): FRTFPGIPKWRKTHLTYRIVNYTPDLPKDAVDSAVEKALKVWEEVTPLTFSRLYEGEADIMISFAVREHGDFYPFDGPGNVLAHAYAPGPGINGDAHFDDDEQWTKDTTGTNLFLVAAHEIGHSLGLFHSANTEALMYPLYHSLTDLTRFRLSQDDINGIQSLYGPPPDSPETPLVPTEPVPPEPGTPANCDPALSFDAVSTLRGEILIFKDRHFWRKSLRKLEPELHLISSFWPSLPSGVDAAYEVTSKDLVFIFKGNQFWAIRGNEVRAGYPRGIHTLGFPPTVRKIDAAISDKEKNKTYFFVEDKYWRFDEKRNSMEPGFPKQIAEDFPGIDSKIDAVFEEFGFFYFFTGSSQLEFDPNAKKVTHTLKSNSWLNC
72 kDa type IV collagenase (Homo sapiens), sequence (P08253 110-660 limits assumed): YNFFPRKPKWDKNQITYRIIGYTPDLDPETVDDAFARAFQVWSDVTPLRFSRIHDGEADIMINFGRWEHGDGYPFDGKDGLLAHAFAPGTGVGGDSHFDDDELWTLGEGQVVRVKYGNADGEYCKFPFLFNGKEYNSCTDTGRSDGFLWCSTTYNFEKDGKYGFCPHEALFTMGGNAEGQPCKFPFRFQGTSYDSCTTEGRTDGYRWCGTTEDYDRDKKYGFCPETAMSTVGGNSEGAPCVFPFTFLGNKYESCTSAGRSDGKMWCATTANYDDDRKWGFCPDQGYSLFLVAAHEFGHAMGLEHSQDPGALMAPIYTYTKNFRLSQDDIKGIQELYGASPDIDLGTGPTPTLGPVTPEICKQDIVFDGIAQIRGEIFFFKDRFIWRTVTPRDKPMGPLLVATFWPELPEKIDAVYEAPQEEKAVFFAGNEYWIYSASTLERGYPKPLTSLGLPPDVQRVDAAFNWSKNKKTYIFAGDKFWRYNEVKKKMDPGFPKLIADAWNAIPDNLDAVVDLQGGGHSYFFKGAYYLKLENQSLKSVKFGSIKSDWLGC
Matrix metalloproteinase-9 (Homo sapiens), sequence (P14780 whole entry): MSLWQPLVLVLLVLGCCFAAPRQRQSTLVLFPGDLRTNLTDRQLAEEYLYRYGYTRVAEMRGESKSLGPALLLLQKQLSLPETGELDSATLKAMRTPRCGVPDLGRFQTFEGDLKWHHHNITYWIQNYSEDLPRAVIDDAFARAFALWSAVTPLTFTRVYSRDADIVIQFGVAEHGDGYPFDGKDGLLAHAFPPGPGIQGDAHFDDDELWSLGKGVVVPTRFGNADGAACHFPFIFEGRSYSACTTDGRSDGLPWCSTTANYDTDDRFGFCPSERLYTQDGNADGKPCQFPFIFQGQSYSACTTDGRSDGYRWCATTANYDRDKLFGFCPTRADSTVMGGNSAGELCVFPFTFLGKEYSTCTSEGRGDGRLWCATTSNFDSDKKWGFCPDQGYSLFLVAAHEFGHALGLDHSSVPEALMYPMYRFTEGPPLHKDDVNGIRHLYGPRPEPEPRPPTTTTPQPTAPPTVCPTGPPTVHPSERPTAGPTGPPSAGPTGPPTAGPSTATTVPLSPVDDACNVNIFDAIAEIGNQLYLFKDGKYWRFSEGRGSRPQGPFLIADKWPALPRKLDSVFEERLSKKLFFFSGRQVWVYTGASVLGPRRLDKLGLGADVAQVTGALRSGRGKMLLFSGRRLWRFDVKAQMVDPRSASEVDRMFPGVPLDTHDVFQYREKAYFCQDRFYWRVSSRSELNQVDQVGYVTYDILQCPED
Neutrophil collagenase (Homo sapiens), sequence (P22894 101-467 limits assumed): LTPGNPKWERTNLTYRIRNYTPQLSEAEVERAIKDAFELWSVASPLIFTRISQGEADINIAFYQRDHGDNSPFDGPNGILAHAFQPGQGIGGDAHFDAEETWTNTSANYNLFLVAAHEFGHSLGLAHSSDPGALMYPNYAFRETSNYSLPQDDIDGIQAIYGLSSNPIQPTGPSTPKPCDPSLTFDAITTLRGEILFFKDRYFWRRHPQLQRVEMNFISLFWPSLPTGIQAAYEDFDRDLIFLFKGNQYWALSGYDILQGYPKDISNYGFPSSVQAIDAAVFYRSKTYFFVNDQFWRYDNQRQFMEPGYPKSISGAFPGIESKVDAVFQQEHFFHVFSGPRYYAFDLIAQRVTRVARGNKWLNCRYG
Macrophage metalloelastase (Homo sapiens), sequence (P39900 106-470 limits assumed): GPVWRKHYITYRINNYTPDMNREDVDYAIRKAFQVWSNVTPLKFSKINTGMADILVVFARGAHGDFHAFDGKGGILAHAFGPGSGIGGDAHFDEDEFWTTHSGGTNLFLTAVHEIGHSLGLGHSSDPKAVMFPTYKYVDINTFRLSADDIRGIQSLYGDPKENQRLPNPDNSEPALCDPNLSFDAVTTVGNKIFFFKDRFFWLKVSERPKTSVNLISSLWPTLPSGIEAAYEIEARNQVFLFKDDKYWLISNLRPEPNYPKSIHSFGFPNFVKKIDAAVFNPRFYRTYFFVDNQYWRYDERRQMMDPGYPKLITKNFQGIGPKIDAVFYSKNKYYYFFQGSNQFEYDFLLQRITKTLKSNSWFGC

As to `COc1cc(CNC(=O)C#Cc2cn(Cc3ccc(-c4cnco4)cc3)c(=O)[nH]c2=O)ccc1F`, the Activity in [1] amounted to 96.7%; in [3], 97.8%; in assay [4], 100%; in assay [5], 97.6%; in assay [6] it was 37.3%; in [7] it was 87.1%. Moreover, the Activity came to 100% in [8], 88.5% in [9], 2.8% at Stromelysin-2 [11] and 0.4% at Collagenase 3 [12]. The results for the pIC50 on Stromelysin-2 [2] (read-out: IC50) and on Collagenase 3 [10] (read-out: IC50) were 7.51 and 8.30, respectively. The IC50 at Stromelysin-2 [2] (read-out: pIC50 (converted)) is 24.5 to 29.5 nM; at Collagenase 3 [10] (read-out: pIC50 (converted)), 3.63 to 5.5 nM.
